# Data reported in ChEMBL document CHEMBL1137629, “Antiproliferative effect of dihydroxyacetone on Trypanosoma brucei bloodstream forms: cell cycle progression, subcellular alterations, and cell death” (Antimicrob Agents Chemother, 2007).
# Activity calls are given as the source filed them. The rule behind the calls is not given here.
# What was measured:
# Trypanosoma brucei [1] = assay: Effect on morphological changes in Trypanosoma brucei bloodstream form assessed as dilation of mitochondrion membrane at 3 mM after 24 hrs by transmission electron microscopy; type: functional, organism-based
# Method in brief: (§1)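 Parasites exposed 24 h to 3 mM DHA. 10⁸ cells fixed 1 h at 4°C in 2% glutaraldehyde in 0.2 M sodium cacodylate with 0.12 M sucrose, held overnight in buffer, postfixed in 1.5% osmium tetroxide and stained with 0.5% uranyl acetate. Dehydrated in ethanol, cleared in propylene oxide, embedded in Agar 100. Sections stained with 5% uranyl acetate and 0.4% lead citrate for TEM. Rapamycin (5 μM) served as the autophagy positive control.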
# Trypanosoma brucei [2] = assay: Effect on cell cycle of Trypanosoma brucei bloodstream form assessed as induction of necrosis at 2 mM after 24 hrs using propidium iodide staining by FACS analysis; type: functional
# Method in brief: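 Bloodstream forms exposed 24 h at 37°C, 5% CO₂. Cells at 2 × 10⁶/ml incubated 10 min with propidium iodide (5 μg/ml), and uptake read by flow cytometry as a measure of membrane integrity. Digitonin (6 μM) served as the necrosis positive control.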
# Trypanosoma brucei [3] = assay: Induction of apoptosis-like programmed cell death in Trypanosoma brucei bloodstream form assessed as phosphatidylserine exposure in outer leaflet of plasma membrane at 3 mM after 24 hrs by V-Fluos staining staining; type: functional
# Method in brief: (§2)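 After 24 h DHA exposure of axenic bloodstream-form T. brucei MITat 1.2 (EATRO 427; 37°C, 5% CO₂), cells were washed in HEPES buffer (10 mM, pH 7.4, 140 mM NaCl, 5 mM CaCl₂). They were then stained with annexin V-Fluos for 15 min at 4°C and analysed by flow cytometry.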
# Trypanosoma brucei [4] = assay: Trypanocidal activity against Trypanosoma brucei bloodstream form assessed as cell death at 1 mM after 40 mins by spectrophotometry; type: functional, organism-based
# Trypanosoma brucei [5] = assay: Induction of apoptosis-like programmed cell death in Trypanosoma brucei bloodstream form assessed as loss of mitochondrial-membrane potential at 2 mM after 24 hrs by TMRE staining; type: functional
# Method in brief: (§3)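 T. brucei MITat 1.2 (EATRO 427) bloodstream forms were grown axenically at 37°C, 5% CO₂ and exposed to DHA for 24 h. Cells at 10⁶/ml were stained with 25 nM TMRE in culture medium for 30 min at 37°C and read at once by flow cytometry. Depolarization control: valinomycin 100 nM. Lower fluorescence signifies lost membrane potential.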
# Trypanosoma brucei [6] = assay: Induction of apoptosis-like programmed cell death in Trypanosoma brucei bloodstream form assessed as increase in intracellular reactive oxygen species production at 5 uM after 24 hrs by FACS analysis; type: functional
# Trypanosoma brucei [7] = assay: Effect on cell cycle of Trypanosoma brucei bloodstream form assessed as DNA content at 5 uM after 24 hrs using propidium iodide staining by FACS analysis; type: functional
# Method in brief: (§4)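 T. brucei bloodstream forms (MITat 1.2, strain EATRO 427), axenic culture at 37°C, 5% CO₂. Treated 24 h. At least 5 × 10⁵ cells washed in PBS, lysed hypotonically 30 min at room temperature in 10 mM phosphate buffer pH 7.4 with 6 μM digitonin. Nuclei stained with propidium iodide (10 μg/ml final) and analysed by flow cytometry for G₁/S/G₂ distribution and degraded DNA.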
# Trypanosoma brucei [8] = assay: Induction of apoptosis-like programmed cell death in Trypanosoma brucei bloodstream form assessed as loss of mitochondrial-membrane potential at 4 mM after 24 hrs by TMRE staining; type: functional; method in brief: as §3
# Trypanosoma brucei [9] = assay: Effect on morphological changes in Trypanosoma brucei bloodstream form assessed as increase in cell size at 5 mM after 20 hrs by scanning electron microscopy; type: functional, organism-based
# Method in brief: (§5)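 Cells grown 20 h with 5 mM DHA. Fixed and stained as for TEM (glutaraldehyde, osmium tetroxide, uranyl acetate), then dehydrated through 50, 75, 95 and 100% ethanol. Critical-point dried and gold-palladium sputter-coated for scanning electron microscopy.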
# Trypanosoma brucei [10] = assay: Induction of apoptosis-like programmed cell death in Trypanosoma brucei bloodstream form assessed as phosphatidylserine exposure in outer leaflet of plasma membrane at 4 mM after 24 hrs by V-Fluos staining staining; type: functional; method in brief: as §2
# Trypanosoma brucei [11] = assay: Effect on morphological changes in Trypanosoma brucei bloodstream form assessed as disorder of mitochondrion structure at 3 mM after 24 hrs by transmission electron microscopy; type: functional, organism-based; method in brief: as §1
# Trypanosoma brucei [12] = assay: Induction of apoptosis-like programmed cell death in Trypanosoma brucei bloodstream form assessed as phosphatidylserine exposure in outer leaflet of plasma membrane at 2 mM after 24 hrs by V-Fluos staining staining; type: functional; method in brief: as §2
# Trypanosoma brucei [13] = assay: Trypanocidal activity against Trypanosoma brucei bloodstream form assessed as phosphatase activity; type: functional, organism-based
# Method in brief: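 Parasites in exponential growth diluted to 2 × 10⁵ cells/ml and cultured 24 h with 1–4 mM DHA. Lysis buffer with p-nitrophenyl phosphate (in 1 M sodium acetate pH 5.5, 1% Triton X-100) added. Read at 405 nm after 6 h at 37°C. IC₅₀ derived from phosphatase activity (Bodley method).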
# Trypanosoma brucei [14] = assay: Trypanocidal activity against Trypanosoma brucei bloodstream form assessed as cell death at 1 mM by spectrophotometry in presence of 1 mM glucose; type: functional, organism-based
# Trypanosoma brucei [15] = assay: Cell cycle arrest in Trypanosoma brucei bloodstream form assessed as accumulation at G2/M phase at 2 mM after 24 hrs using propidium iodide staining by FACS analysis; type: functional; method in brief: as §4
# Trypanosoma brucei [16] = assay: Effect on morphological changes in Trypanosoma brucei bloodstream form assessed as presence of kinetoplast after 24 hrs using DAPI staining by phase-contrast microscopy; type: functional, organism-based
# Method in brief: (§6)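 Bloodstream forms (MITat 1.2, EATRO 427) grown 24 h with or without DHA. Aliquots washed twice in PBS, resuspended, placed on slides and fixed with methanol. Stained 5 min with DAPI (0.1 μg/ml final), then washed. Phase-contrast and fluorescence images scored for nucleus/kinetoplast numbers (1N1K, 1N2K, 2N2K, 2N1K, abnormal). n = 4, Student's t test, SD.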
# Trypanosoma brucei [17] = assay: Effect on cell cycle of Trypanosoma brucei bloodstream form assessed as increase in cells with two nuclei and one kinetoplast at 1 to 3 mM using DAPI staining by phase-contrast microscopy; type: functional, organism-based; method in brief: as §6
# Trypanosoma brucei [18] = assay: Induction of apoptosis-like programmed cell death in Trypanosoma brucei bloodstream form assessed as increase in intracellular reactive oxygen species production at 4 mM after 24 hrs by FACS analysis; type: functional
# Method in brief: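 Bloodstream-form T. brucei MITat 1.2 (VSG 221, strain EATRO 427) were grown axenically at 37°C, 5% CO₂ and exposed to DHA for 24 h. Control and treated cells were then loaded with 10 μM dichlorofluorescein diacetate for 1 h at 37°C. Intracellular fluorescence intensity was read by flow cytometry.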
# Trypanosoma brucei [19] = assay: Effect on morphological changes in Trypanosoma brucei bloodstream form assessed as increase in mitochondrion size at 3 mM after 24 hrs by transmission electron microscopy; type: functional, organism-based; method in brief: as §1
# Trypanosoma brucei [20] = assay: Effect on morphological changes in Trypanosoma brucei bloodstream form assessed as appearance of multiple folds in mitochondrion membrane at 3 mM after 24 hrs by transmission electron microscopy; type: functional, organism-based; method in brief: as §1
# Trypanosoma brucei [21] = assay: Effect on cell cycle of Trypanosoma brucei bloodstream form assessed as DNA content at 4 mM after 24 hrs using propidium iodide staining by FACS analysis; type: functional; method in brief: as §4
# Trypanosoma brucei [22] = assay: Effect on morphological changes in Trypanosoma brucei bloodstream form assessed as presence of atypical combination of number of nucleus at 5 mM after 20 hrs by scanning electron microscopy; type: functional, organism-based; method in brief: as §5
# Trypanosoma brucei [23] = assay: Effect on morphological changes in Trypanosoma brucei bloodstream form assessed as dilation of mitochondrial membrane at 3 mM after 24 hrs by transmission electron microscopy; type: functional, organism-based; method in brief: as §1
# Trypanosoma brucei [24] = assay: Trypanocidal activity against Trypanosoma brucei bloodstream form at > 1 mM; type: functional, organism-based
structure (smiles),measurement,setting,value
O=C(CO)CO [DIHYDROXYACETONE],Activity,Trypanosoma brucei [1],Active
same,Activity,Trypanosoma brucei [2],8.3%
same,Activity,Trypanosoma brucei [3],11.9%
same,Activity,Trypanosoma brucei [4],Active
same,Activity,Trypanosoma brucei [5],7.3%
same,Activity,Trypanosoma brucei [6],33.6%
same,Activity,Trypanosoma brucei [7],47%
same,Activity,Trypanosoma brucei [8],26.8%
same,Activity,Trypanosoma brucei [9],inactive
same,Activity,Trypanosoma brucei [10],20%
same,Activity,Trypanosoma brucei [11],Active
same,Activity,Trypanosoma brucei [12],10.1%
same,IC50,Trypanosoma brucei [13],1030 µM
same,Activity,Trypanosoma brucei [14],inactive
same,Activity,Trypanosoma brucei [15],<=70%
same,Activity,Trypanosoma brucei [16],Dose-dependent effect
same,Activity,Trypanosoma brucei [17],Active
same,Activity,Trypanosoma brucei [18],23.2%
same,Activity,Trypanosoma brucei [19],Active
same,Activity,Trypanosoma brucei [20],Active
same,Activity,Trypanosoma brucei [21],9.7%
same,Activity,Trypanosoma brucei [22],inactive
same,Activity,Trypanosoma brucei [23],Active
same,Activity,Trypanosoma brucei [24],Active
